These results are taken from ChEMBL document CHEMBL3774359, “Synthesis of benzofuran derivatives as selective inhibitors of tissue-nonspecific alkaline phosphatase: effects on cell toxicity and osteoblast-induced mineralization” (Bioorg Med Chem Lett, 2016).

The source made the active and inactive calls. The rule behind the calls is not given here.

The target in data set [1] is T1, Alkaline phosphatase, placental type (Homo sapiens, UniProt P05187). As to the kind of experiment: Inhibition of human placental alkaline phosphatase using para-nitrophenylphosphate as substrate preincubated for 10 mins at pH 7.8 followed by substrate addition.
Data set [2] in a line: Inhibition of porcine kidney TNAP using para-nitrophenylphosphate as substrate preincubated for 10 mins at pH 7.8 followed by substrate addition.
Data set [3] in a line: Inhibition of porcine kidney TNAP using para-nitrophenylphosphate as substrate preincubated for 10 mins at pH 10.4 followed by substrate addition.
In data set [4] the target is T2, Intestinal-type alkaline phosphatase (Bos taurus, UniProt P19111). As to the kind of experiment: Inhibition of bovine intestinal alkaline phosphatase using para-nitrophenylphosphate as substrate preincubated for 10 mins at pH 10.4 followed by substrate addition.
The target of data set [5] is T2, Intestinal-type alkaline phosphatase. Kind of data set: Inhibition of bovine intestinal alkaline phosphatase using para-nitrophenylphosphate as substrate preincubated for 10 mins at pH 7.8 followed by substrate addition.
Data set [6] has as its target T1, Alkaline phosphatase, placental type. Kind of data set: Inhibition of human placental alkaline phosphatase using para-nitrophenylphosphate as substrate preincubated for 10 mins at pH 10.4 followed by substrate addition.
For the next data set, the species on record is Sus scrofa. As to the kind of experiment: Uncompetitive inhibition of porcine kidney TNAP using para-nitrophenylphosphate as substrate preincubated for 10 mins at pH 7.8 to 10.4 followed by substrate addition.
Data set [7] can be described thus: Inhibition of porcine kidney TNAP using para-nitrophenylphosphate as substrate preincubated for 10 mins at pH 7.8 followed by substrate addition. The arrangement: species or system Sus scrofa.
The target of data set [8] is T3, Alkaline phosphatase, tissue-nonspecific isozyme (Homo sapiens) (UniProt P05186).
T3 sequence (whole entry): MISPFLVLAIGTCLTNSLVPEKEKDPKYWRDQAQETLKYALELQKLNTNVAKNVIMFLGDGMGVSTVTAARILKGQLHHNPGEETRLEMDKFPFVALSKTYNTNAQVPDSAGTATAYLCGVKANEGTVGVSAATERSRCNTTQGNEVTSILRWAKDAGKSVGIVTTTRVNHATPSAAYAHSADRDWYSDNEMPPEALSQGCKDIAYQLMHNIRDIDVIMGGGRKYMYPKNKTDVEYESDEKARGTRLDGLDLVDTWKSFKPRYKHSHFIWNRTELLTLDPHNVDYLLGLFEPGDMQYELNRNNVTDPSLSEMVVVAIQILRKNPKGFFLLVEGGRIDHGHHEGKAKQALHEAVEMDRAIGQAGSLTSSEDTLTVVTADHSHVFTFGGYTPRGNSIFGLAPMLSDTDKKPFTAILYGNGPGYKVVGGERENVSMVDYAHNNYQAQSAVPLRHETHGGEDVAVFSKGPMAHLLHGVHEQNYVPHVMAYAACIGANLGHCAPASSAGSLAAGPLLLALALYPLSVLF
Kind of data set: Inhibition of TNAP in human Saos2 cells assessed as reduction of ascorbic acid and beta-glycerophosphate-induced mineralization at 20 to 40 uM after 6 days by alizarin red-s staining based assay. The data set is classed as cell-based. Particulars: SAOS-2. Summed up: (§1)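 Saos-2 cells and mouse primary osteoblasts received ascorbic acid plus β-glycerophosphate to stimulate differentiation and mineralization, with or without inhibitor. Mineral was quantified by Alizarin Red-S staining and expressed as percent of a control containing DMSO 0.1% (mL:mL) without inhibitor. Experiments were repeated in triplicate for each inhibitor (n = 9).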

Data set [9] is described as follows: Cytotoxicity against mouse MOVAS1 cells assessed as reduction in cell viability at 10 to 40 uM after 3 days by MTT assay. The class given is cell-based. Particulars: movas1, 72 h. In short, it runs like this:
(§2)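 Cells (human osteoblast-like Saos-2 and MG63, mouse vascular smooth muscle line MOVAS-1, mouse primary osteoblasts) were incubated with or without inhibitor for 3 days. Viability was read by MTT assay.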
(Tetrazolium dyes change colour on reduction, which living cells bring about.)

Data set [10] can be described thus: Cytotoxicity against human Saos2 cells assessed as reduction in cell viability at 10 to 40 uM after 3 days by MTT assay. The class given is cell-based. Particulars: saos-2, 72 h. In short, it runs like this: as §2
Data set [11] in a line: Cytotoxicity against human MG63 cells assessed as reduction in cell viability at 10 to 40 uM after 3 days by MTT assay. Particulars: mg-63, 72 h. The class given is cell-based. In short, it runs like this:
as §2

A short description of data set [12]: Cytotoxicity against mouse primary osteoblasts assessed as reduction in cell viability at 10 to 40 uM after 3 days by MTT assay. The data set is classed as cell-based. Particulars: osteoblast, 72 h. In short, it runs like this:
as §2

In data set [13] the target is T4, Alkaline phosphatase, tissue-nonspecific isozyme (Mus musculus) (UniProt P09242).
T4 sequence (whole entry): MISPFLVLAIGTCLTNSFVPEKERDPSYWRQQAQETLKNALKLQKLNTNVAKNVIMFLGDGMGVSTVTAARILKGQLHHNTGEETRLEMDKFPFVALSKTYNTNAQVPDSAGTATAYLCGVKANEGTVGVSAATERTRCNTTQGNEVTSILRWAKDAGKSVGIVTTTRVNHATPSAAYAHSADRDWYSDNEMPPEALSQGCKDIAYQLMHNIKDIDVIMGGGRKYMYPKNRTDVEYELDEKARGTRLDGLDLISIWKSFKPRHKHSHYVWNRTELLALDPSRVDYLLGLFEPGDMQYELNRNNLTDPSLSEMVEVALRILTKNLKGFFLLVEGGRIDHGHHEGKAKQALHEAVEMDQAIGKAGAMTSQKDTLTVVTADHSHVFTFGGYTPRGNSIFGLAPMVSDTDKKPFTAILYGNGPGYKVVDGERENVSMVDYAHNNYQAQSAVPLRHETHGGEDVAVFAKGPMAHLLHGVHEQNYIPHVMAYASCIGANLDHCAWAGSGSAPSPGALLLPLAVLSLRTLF
Kind of data set: Inhibition of TNAP in C57BL/6J mouse primary osteoblasts assessed as reduction of ascorbic acid and beta-glycerophosphate-induced mineralization at 10 uM after 6 days by alizarin red-s staining based assay relative to control. Summed up: as §1

Data set [14] concerns the target T4, Alkaline phosphatase, tissue-nonspecific isozyme (Mus musculus). Particulars: C57BL/6J, 10 to 40 uM.

T1 sequence (P05187 whole entry): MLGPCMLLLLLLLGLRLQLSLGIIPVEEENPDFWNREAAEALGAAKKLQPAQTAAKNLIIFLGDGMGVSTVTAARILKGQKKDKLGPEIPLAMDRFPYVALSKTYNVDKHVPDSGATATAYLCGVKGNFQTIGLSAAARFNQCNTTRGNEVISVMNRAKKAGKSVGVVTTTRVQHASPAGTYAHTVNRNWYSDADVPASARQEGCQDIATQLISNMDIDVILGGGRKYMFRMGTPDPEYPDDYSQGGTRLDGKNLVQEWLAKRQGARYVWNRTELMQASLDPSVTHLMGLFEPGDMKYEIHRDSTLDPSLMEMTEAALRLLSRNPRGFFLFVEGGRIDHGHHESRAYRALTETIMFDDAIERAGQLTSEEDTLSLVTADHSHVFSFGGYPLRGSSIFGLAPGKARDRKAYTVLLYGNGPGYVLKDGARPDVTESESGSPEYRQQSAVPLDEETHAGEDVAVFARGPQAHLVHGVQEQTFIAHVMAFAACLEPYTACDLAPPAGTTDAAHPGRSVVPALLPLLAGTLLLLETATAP
T2 sequence (P19111 whole entry): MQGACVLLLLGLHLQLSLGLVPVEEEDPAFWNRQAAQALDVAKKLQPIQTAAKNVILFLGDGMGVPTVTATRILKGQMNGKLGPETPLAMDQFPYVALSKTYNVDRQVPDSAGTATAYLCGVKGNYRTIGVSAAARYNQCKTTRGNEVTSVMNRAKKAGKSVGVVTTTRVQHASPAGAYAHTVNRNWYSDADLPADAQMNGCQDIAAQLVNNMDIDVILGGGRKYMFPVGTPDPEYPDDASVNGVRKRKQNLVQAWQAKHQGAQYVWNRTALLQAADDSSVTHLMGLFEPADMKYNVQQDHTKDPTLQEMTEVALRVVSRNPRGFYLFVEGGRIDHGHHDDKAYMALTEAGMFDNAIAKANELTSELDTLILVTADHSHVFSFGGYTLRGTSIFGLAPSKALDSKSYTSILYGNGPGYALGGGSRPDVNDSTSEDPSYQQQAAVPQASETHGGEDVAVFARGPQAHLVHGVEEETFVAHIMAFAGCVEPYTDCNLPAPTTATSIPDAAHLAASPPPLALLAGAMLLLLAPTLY

In the case of `N=c1sccn1CC(O)c1cc2ccccc2o1` (centres undefined), the IC50 in data set [1], in data set [2], in [3], in data set [4], in [5] and in [6] was > 400 µM throughout.

For the molecule `N=c1sccn1CC(=O)c1cc2ccccc2o1`, the IC50 in data set [1], in [2], in data set [3], in data set [4], in data set [5] and in data set [6] was > 400 µM throughout.

Turning to `C1=CN2CC(c3cc4ccccc4o3)N=C2S1` (centres undefined), the inhibition entry (in the data set listed under Sus scrofa; in [8]) was “Active” each time. In data set [7], the Ki – broadly, the dissociation constant of the complex between target and ligand, obtained from inhibition or displacement – was 32 µM. Besides, the IC50 – broadly, the midpoint of a concentration-inhibition curve – in [1] was > 400 µM; in data set [2], 124 µM; in [3] it was 28 µM; in data set [4] it was > 400 µM; in data set [5], > 400 µM; in data set [6], > 400 µM. Also, the Activity entry in data set [9], in data set [10], in data set [11] and in data set [12] was “Non-toxic” throughout. The inhibition – broadly, the percentage by which the read-out fell short of the control – in data set [13] is 20%.

Consider `c1ccc([C@H]2CN3CCSC3=N2)cc1` [LEVAMISOLE], for which the inhibition entry in [14] was “inactive”. This molecule returned a Ki in [7] of 47 µM. For the same molecule, the IC50 in data set [1] is > 400 µM; in data set [2] it was 256 µM; in data set [3] it was 41 µM; in data set [4] it was > 400 µM; in data set [5] it was > 400 µM; in data set [6] it was > 400 µM.
